Results published in ChEMBL document CHEMBL2021791, “Synthesis, structure-activity relationships and biological evaluation of caudatin derivatives as novel anti-hepatitis B virus agents” (Bioorg Med Chem, 2012).

Tests used:
Hepatitis B virus [1] = assay: Antiviral activity against Hepatitis B virus infected in human HepG2(2.2.15) cells assessed as suppression of HBsAg secretion by ELISA; assay type: functional, organism-based
Hepatitis B virus [2] = assay: Antiviral activity against Hepatitis B virus infected in human HepG2(2.2.15) cells assessed as suppression of HbeAg secretion by ELISA; assay type: functional, organism-based
Hepatitis B virus [3] = assay: Antiviral activity against Hepatitis B virus infected in human HepG2(2.2.15) cells assessed as inhibition of viral DNA replication by RT-PCR analysis; assay type: functional, organism-based
[4] = Cytotoxicity against human HepG2(2.2.15) cells by MTT assay; assay type: cell-based
Method in brief: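 HepG2 2.2.15 cells were exposed to compounds and viability was read by a modified MTT method. CC50 is the concentration giving 50% cytotoxicity. Values are means of at least two experiments.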

Hepatitis B virus [5] = assay: Selectivity ratio of CC50 for human HepG2(2.2.15) cells to IC50 for Hepatitis B virus infected in human HepG2.2.15 cells assessed as suppression of HBsAg secretion; assay type: cell-based; conditions: read-out: Ratio CC50/IC50
Method in brief: (§1)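 The selectivity index was calculated as CC50/IC50. CC50 is MTT cytotoxicity in HepG2 2.2.15 cells. No index was given where a value could not be obtained.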

Hepatitis B virus [6] = assay: Selectivity ratio of CC50 for human HepG2(2.2.15) cells to IC50 for Hepatitis B virus infected in human HepG2(2.2.15) cells assessed as suppression of HBeAg secretion; assay type: cell-based; conditions: read-out: Ratio CC50/IC50; method in brief: as §1
Hepatitis B virus [7] = assay: Selectivity ratio of CC50 for human HepG2(2.2.15) cells to IC50 for Hepatitis B virus infected in human HepG2(2.2.15) cells assessed as inhibition of viral replication; assay type: cell-based; conditions: read-out: Ratio CC50/IC50; method in brief: as §1

SMILES	IC50 (Hepatitis B virus [1])	IC50 (Hepatitis B virus [2])	IC50 (Hepatitis B virus [3])	CC50 ([4]; HepG2(2.2.15) cells)	selectivity ratio (Hepatitis B virus [5])	selectivity ratio (Hepatitis B virus [6])	selectivity ratio (Hepatitis B virus [7])	CC50 ([4]; hepg2 2.2.15)
CC(=O)[C@]1(O)CC[C@@]2(O)[C@]1(C)[C@H](OC(=O)/C=C(\C)C(C)C)C[C@@H]1[C@@]3(C)CC[C@H](OC(=O)C(C#N)=C(C)C)CC3=CC[C@]12O	136 µM	221 µM	30.6 µM	452 µM	3.3	2	14.8	–
CC(=O)[C@]1(O)CC[C@@]2(O)[C@]1(C)[C@H](OC(=O)/C=C(\C)C(C)C)C[C@@H]1[C@@]3(C)CC[C@H](O)CC3=CC[C@]12O [CAUDATIN]	143 µM	> 183 µM	40.6 µM	–	1.7	< 1.3	6	245 µM
CC(=O)[C@]1(O)CC[C@@]2(O)[C@]1(C)[C@H](OC(=O)/C=C(\C)C(C)C)C[C@@H]1[C@@]3(C)CC[C@H](OC(=O)c4cccnc4)CC3=CC[C@]12OC(=O)c1cccnc1	199 µM	204 µM	97 µM	350 µM	1.8	1.7	3.6	–
CC(=O)[C@]1(OC(=O)/C=C/c2ccc3c(c2)OCO3)CC[C@@]2(O)[C@]1(C)[C@H](OC(=O)/C=C(\C)C(C)C)C[C@@H]1[C@@]3(C)CC[C@H](OC(=O)/C=C/c4ccc5c(c4)OCO5)CC3=CC[C@]12O	575 µM	407 µM	> 201 µM	> 1020 µM	> 1.8	> 2.5	–	–
C[C@H](Cn1cnc2c(N)ncnc21)OCP(=O)(O)O [TENOFOVIR ANHYDROUS]	1450 µM	1240 µM	0.77 µM	> 1820 µM	> 1.3	> 1.5	> 2360	–
CC(=O)[C@]1(OC(=O)c2cccnc2)CC[C@@]2(O)[C@]1(C)[C@H](OC(=O)/C=C(\C)C(C)C)C[C@@H]1[C@@]3(C)CC[C@H](OC(=O)c4cccnc4)CC3=CC[C@]12O	90 µM	135 µM	24.7 µM	602 µM	> 6.7	> 2.4	> 24.4	–
CC(=O)[C@]1(O)CC[C@@]2(O)[C@]1(C)[C@H](OC(=O)/C=C(\C)C(C)C)C[C@@H]1[C@@]3(C)CC[C@H](OC(=O)c4cnccn4)CC3=CC[C@]12O	95.5 µM	< 50.3 µM	47.9 µM	61.3 µM	–	> 1.2	1.3	–
CC(=O)[C@]1(O)CC[C@@]2(O)[C@]1(C)[C@H](OC(=O)/C=C(\C)C(C)C)C[C@@H]1[C@@]3(C)CC[C@H](OC(=O)COc4ccccc4)CC3=CC[C@]12O	76.7 µM	96.1 µM	41 µM	319 µM	4.2	3.3	7.8	–
CC(=O)[C@]1(O)CC[C@@]2(O)[C@]1(C)[C@H](OC(=O)/C=C(\C)C(C)C)C[C@@H]1[C@@]3(C)CC[C@H](OC(=O)c4cc5ccccc5[nH]4)CC3=CC[C@]12O	21.7 µM	33.7 µM	3.63 µM	36.7 µM	1.7	1.1	10.1	–
CC(=O)[C@]1(O)CC[C@@]2(O)[C@]1(C)[C@H](OC(=O)/C=C(\C)C(C)C)C[C@@H]1[C@@]3(C)CC[C@H](OC(=O)/C=C/n4ccnc4)CC3=CC[C@]12O	18.7 µM	13.2 µM	7.48 µM	> 1460 µM	> 78	> 111	> 195	–
CC(=O)N1CCC(C(=O)O[C@H]2CC[C@@]3(C)C(=CC[C@]4(O)[C@@H]3C[C@@H](OC(=O)/C=C(\C)C(C)C)[C@@]3(C)[C@]4(O)CC[C@@]3(O)C(C)=O)C2)CC1	93.2 µM	< 62.1 µM	54.8 µM	62.1 µM	–	> 1	1.1	–
CC(=O)[C@]1(O)CC[C@@]2(O)[C@]1(C)[C@H](OC(=O)/C=C(\C)C(C)C)C[C@@H]1[C@@]3(C)CC[C@H](OC(=O)COCC(=O)O)CC3=CC[C@]12O	524 µM	115 µM	164 µM	274 µM	–	2.4	1.7	–
CCOCC(=O)O[C@H]1CC[C@@]2(C)C(=CC[C@]3(O)[C@@H]2C[C@@H](OC(=O)/C=C(\C)C(C)C)[C@@]2(C)[C@]3(O)CC[C@@]2(O)C(C)=O)C1	68.2 µM	> 153 µM	13.8 µM	116 µM	1.7	–	8.4	–
COCC(=O)O[C@H]1CC[C@@]2(C)C(=CC[C@]3(O)[C@@H]2C[C@@H](OC(=O)/C=C(\C)C(C)C)[C@@]2(C)[C@]3(O)CC[C@@]2(OC(=O)COC)C(C)=O)C1	331 µM	> 1400 µM	288 µM	> 1400 µM	> 4.2	–	> 4.9	–
CC(=O)[C@]1(O)CC[C@@]2(O)[C@]1(C)[C@H](OC(=O)/C=C(\C)C(C)C)C[C@@H]1[C@@]3(C)CC[C@H](O)C[C@@]34O[C@H]4C[C@]12O	189 µM	1140 µM	184 µM	226 µM	1.2	–	1.2	–
